Laboratory results taken from ChEMBL document CHEMBL5724801, “EUbOPEN Chemogenomics Library - Multiplex” (2024).
“And” between values parts separate entries of the source, which are not always exact repeats. Identical values can stand only once.

System: U2OS
Assay: Multiplex assay against U2OS
Assay type: toxicity, cell-based
Conditions: human
In short: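 Cells stained live at seeding with Hoechst33342, BioTracker Green Microtubule Cytoskeleton Dye, MitoTracker Red and Annexin V Alexa Fluor 680 were imaged on a CQ1 microscope at 37°C and 5% CO2 after compound addition. Their classification by CellPathfinder machine-learning gating ran from Hoechst high-intensity objects versus normal cells, to healthy, pyknosed or fragmented nuclei among normal cells, to mitotic or apoptotic among pyknosed cells. Tubulin, mitochondrial-mass and membrane-permeability phenotypes are per cents of healthy-nucleus cells.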

[1] = 12 h, 1 µM, compound concentration 1 uM
[2] = 12 h, 10 µM, compound concentration 10 uM
[3] = 24 h, 1 µM, compound concentration 1 uM
[4] = 24 h, 10 µM, compound concentration 10 uM
[5] = 48 h, 1 µM, compound concentration 1 uM
[6] = 48 h, 10 µM, compound concentration 10 uM

CC(C)[C@H](C(=O)Nc1ccc(C(=O)NO)cc1)c1ccccc1 [AR-42]
Population Apoptotic (%) [1]: 27.71% and 34.88% | Population Fragmented Nuclei (%) [1]: 2.59% and 3.95% | Population Healthy Nuclei (%) [1]: 77.88% and 71.75% | Population Hoechst High Intensity Objects (%) [1]: 0% | Population Membrane Permeable-Phenotype (%) [1]: 0.6% and 1.57% | Population Mitochondria Different-Phenotype (%) [1]: 0.3% and 7.87% | Population Mitotic Cells (%) [1]: 72.29% and 65.12% | Population Normal (%) [1]: 100% | Population Pyknosed Nuclei (%) [1]: 19.53% and 24.29% | Population Tubulin-Different-Phenotype (%) [1]: 0.6% and 0% | Total Cell Count [1]: 425 and 177 | Population Apoptotic (%) [2]: 22.08% and 11.11% | Population Fragmented Nuclei (%) [2]: 2.31% and 1.96% | Population Healthy Nuclei (%) [2]: 75.5% and 80.39% | Population Hoechst High Intensity Objects (%) [2]: 0% | Population Membrane Permeable-Phenotype (%) [2]: 0.38% and 3.25% | Population Mitochondria Different-Phenotype (%) [2]: 0% and 2.44% | Population Mitotic Cells (%) [2]: 77.92% and 88.89% | Population Normal (%) [2]: 100% | Population Pyknosed Nuclei (%) [2]: 22.19% and 17.65% | Population Tubulin-Different-Phenotype (%) [2]: 0.76% and 0.81% | Total Cell Count [2]: 347 and 153 | Population Apoptotic (%) [3]: 34.74% and 52.56% | Population Fragmented Nuclei (%) [3]: 5.86% and 12.17% | Population Healthy Nuclei (%) [3]: 51.35% and 46.56% | Population Hoechst High Intensity Objects (%) [3]: 0% | Population Membrane Permeable-Phenotype (%) [3]: 1.75% and 5.68% | Population Mitochondria Different-Phenotype (%) [3]: 0% and 5.68% | Population Mitotic Cells (%) [3]: 65.26% and 47.44% | Population Normal (%) [3]: 100% | Population Pyknosed Nuclei (%) [3]: 42.79% and 41.27% | Population Tubulin-Different-Phenotype (%) [3]: 4.82% and 3.41% | Total Cell Count [3]: 444 and 189 | Population Apoptotic (%) [4]: 38.59% and 30.67% | Population Fragmented Nuclei (%) [4]: 5.97% and 3.36% | Population Healthy Nuclei (%) [4]: 39.1% and 46.31% | Population Hoechst High Intensity Objects (%) [4]: 0% | Population Membrane Permeable-Phenotype (%) [4]: 3.82% and 5.8% | Population Mitochondria Different-Phenotype (%) [4]: 0% and 2.9% | Population Mitotic Cells (%) [4]: 61.41% and 69.33% | Population Normal (%) [4]: 100% | Population Pyknosed Nuclei (%) [4]: 54.93% and 50.34% | Population Tubulin-Different-Phenotype (%) [4]: 6.87% and 8.7% | Total Cell Count [4]: 335 and 149 | Population Apoptotic (%) [5]: 73.08% and 85.05% | Population Fragmented Nuclei (%) [5]: 10.42% and 6.52% | Population Healthy Nuclei (%) [5]: 25.06% and 35.33% | Population Hoechst High Intensity Objects (%) [5]: 0.25% and 0% | Population Membrane Permeable-Phenotype (%) [5]: 14.85% and 23.08% | Population Mitochondria Different-Phenotype (%) [5]: 0% and 10.77% | Population Mitotic Cells (%) [5]: 26.92% and 14.95% | Population Normal (%) [5]: 99.75% and 100% | Population Pyknosed Nuclei (%) [5]: 64.52% and 58.15% | Population Tubulin-Different-Phenotype (%) [5]: 30.69% and 30.77% | Total Cell Count [5]: 404 and 184 | Population Apoptotic (%) [6]: 83.05% and 91.57% | Population Fragmented Nuclei (%) [6]: 2.34% and 3.4% | Population Healthy Nuclei (%) [6]: 38.46% and 40.14% | Population Hoechst High Intensity Objects (%) [6]: 0% and 0.68% | Population Membrane Permeable-Phenotype (%) [6]: 18.26% and 44.07% | Population Mitochondria Different-Phenotype (%) [6]: 0% and 1.69% | Population Mitotic Cells (%) [6]: 16.95% and 8.43% | Population Normal (%) [6]: 100% and 99.32% | Population Pyknosed Nuclei (%) [6]: 59.2% and 56.46% | Population Tubulin-Different-Phenotype (%) [6]: 34.78% and 18.64% | Total Cell Count [6]: 299 and 148

O=C(Nc1c[nH]nc1-c1nc2cc(CN3CCOCC3)ccc2[nH]1)NC1CC1 [AT-9283]
Population Apoptotic (%) [1]: 27.91% and 52.63% | Population Fragmented Nuclei (%) [1]: 2.75% and 2.61% | Population Healthy Nuclei (%) [1]: 85.4% and 84.97% | Population Hoechst High Intensity Objects (%) [1]: 0% | Population Membrane Permeable-Phenotype (%) [1]: 0.65% and 3.85% | Population Mitochondria Different-Phenotype (%) [1]: 0.32% and 9.23% | Population Mitotic Cells (%) [1]: 72.09% and 47.37% | Population Normal (%) [1]: 100% | Population Pyknosed Nuclei (%) [1]: 11.85% and 12.42% | Population Tubulin-Different-Phenotype (%) [1]: 1.29% and 0% | Total Cell Count [1]: 363 and 153 | Population Apoptotic (%) [2]: 43% and 36.73% | Population Fragmented Nuclei (%) [2]: 6.56% and 13.38% | Population Healthy Nuclei (%) [2]: 60.66% and 52.11% | Population Hoechst High Intensity Objects (%) [2]: 0% and 0.7% | Population Membrane Permeable-Phenotype (%) [2]: 1.62% and 5.41% | Population Mitochondria Different-Phenotype (%) [2]: 0% and 14.86% | Population Mitotic Cells (%) [2]: 57% and 63.27% | Population Normal (%) [2]: 100% and 99.3% | Population Pyknosed Nuclei (%) [2]: 32.79% and 34.51% | Population Tubulin-Different-Phenotype (%) [2]: 2.16% and 2.7% | Total Cell Count [2]: 305 and 143 | Population Apoptotic (%) [3]: 38.27% and 55.56% | Population Fragmented Nuclei (%) [3]: 5.31% and 3.57% | Population Healthy Nuclei (%) [3]: 73.21% and 75% | Population Hoechst High Intensity Objects (%) [3]: 0% | Population Membrane Permeable-Phenotype (%) [3]: 0.72% and 3.17% | Population Mitochondria Different-Phenotype (%) [3]: 0% and 7.94% | Population Mitotic Cells (%) [3]: 61.73% and 44.44% | Population Normal (%) [3]: 100% | Population Pyknosed Nuclei (%) [3]: 21.49% and 21.43% | Population Tubulin-Different-Phenotype (%) [3]: 1.81% and 0% | Total Cell Count [3]: 377 and 168 | Population Apoptotic (%) [4]: 50.29% and 58.51% | Population Fragmented Nuclei (%) [4]: 11.38% and 13.89% | Population Healthy Nuclei (%) [4]: 28.28% and 20.83% | Population Hoechst High Intensity Objects (%) [4]: 0.34% and 1.37% | Population Membrane Permeable-Phenotype (%) [4]: 4.88% and 10% | Population Mitochondria Different-Phenotype (%) [4]: 0% and 10% | Population Mitotic Cells (%) [4]: 49.71% and 41.49% | Population Normal (%) [4]: 99.66% and 98.63% | Population Pyknosed Nuclei (%) [4]: 60.34% and 65.28% | Population Tubulin-Different-Phenotype (%) [4]: 10.98% and 3.33% | Total Cell Count [4]: 291 and 146 | Population Apoptotic (%) [5]: 55.84% and 65.43% | Population Fragmented Nuclei (%) [5]: 5.53% and 3.43% | Population Healthy Nuclei (%) [5]: 57.45% and 50.29% | Population Hoechst High Intensity Objects (%) [5]: 0.24% and 0.57% | Population Membrane Permeable-Phenotype (%) [5]: 4.6% and 11.36% | Population Mitotic Cells (%) [5]: 44.16% and 34.57% | Population Normal (%) [5]: 99.76% and 99.43% | Population Pyknosed Nuclei (%) [5]: 37.02% and 46.29% | Population Tubulin-Different-Phenotype (%) [5]: 11.3% and 13.64% | Total Cell Count [5]: 417 and 176 | Population Apoptotic (%) [6]: 69.51% and 86% | Population Fragmented Nuclei (%) [6]: 9.83% and 10.61% | Population Healthy Nuclei (%) [6]: 14.58% and 13.64% | Population Hoechst High Intensity Objects (%) [6]: 0.34% and 0% | Population Membrane Permeable-Phenotype (%) [6]: 27.91% and 11.11% | Population Mitochondria Different-Phenotype (%) [6]: 0% and 5.56% | Population Mitotic Cells (%) [6]: 30.49% and 14% | Population Normal (%) [6]: 99.66% and 100% | Population Pyknosed Nuclei (%) [6]: 75.59% and 75.76% | Population Tubulin-Different-Phenotype (%) [6]: 58.14% and 50% | Total Cell Count [6]: 296 and 132
